Results on nine molecules are retold here after ChEMBL document CHEMBL4130370, “Discovery of 5,6-diaryl-1,2,4-triazines hybrids as potential apoptosis inducers” (Eur J Med Chem, 2017).

What all share (assay type): functional, cell-based
One test relates to MGC-803. As to the kind of experiment: Antiproliferative activity against human MGC803 cells after 48 hrs by MTT assay. To be noted: MGC-803, 48 h. The procedure, abridged:
(§1)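 Cells exposed to compounds for 48 h, then read by MTT. IC50 is the concentration giving 50% inhibition of tumour cell proliferation, taken from dose-response curves. Values are means±SD of three independent experiments. 5-FU was the reference drug.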

The test system of a further test is PC-3. Put plainly: Antiproliferative activity against human PC3 cells after 48 hrs by MTT assay. The settings on record: PC-3, 48 h. In outline: as §1
For orientation: Formazan colour is commonly taken as a measure of viable cells.

A further test relates to ECa-109 cell line. As to the kind of experiment: Antiproliferative activity against human EC109 cells after 48 hrs by MTT assay. To be noted: ECa-109, 48 h. In outline: as §1
The test system of a further test is SK-N-SH. As to the kind of experiment: Antiproliferative activity against human SK-N-SH cells after 48 hrs by MTT assay.

Some results are limits rather than exact numbers.

As usually defined, the IC50 is the concentration needed to halve the response being measured. For `COc1ccc(-c2coc3cc(OCCCn4cc(CSc5nnc(-c6ccccc6)c(-c6ccccc6)n5)nn4)ccc3c2=O)cc1`, the results for the half-maximal inhibitory concentration (IC50) in the test on MGC-803, with PC-3 and in the test on ECa-109 cell line were greater than 100 µM, 10.2 µM and greater than 100 µM, respectively.

In the case of `O=c1ccc2ccc(OCCCn3cc(CSc4nnc(-c5ccccc5)c(-c5ccccc5)n4)nn3)cc2o1`, the IC50 in the test with MGC-803 was greater than 100 µM; with PC-3 it was 92.3 µM; with ECa-109 cell line it was greater than 100 µM.

On to `CC(=O)CSc1nnc(-c2ccccc2)c(-c2ccccc2)n1`, for which the IC50 in the test with MGC-803, in the test with PC-3 and with ECa-109 cell line was greater than 100 µM in each case.

`O=C(O)CCSc1nnc(-c2ccccc2)c(-c2ccccc2)n1`: the half-maximal inhibitory concentration (IC50) in the test with MGC-803, in the test on PC-3 and in the test with ECa-109 cell line was greater than 100 µM throughout.

Consider `Cc1ccc(Cn2cc(CSc3nnc(-c4ccccc4)c(-c4ccccc4)n3)nn2)cc1`, for which the values for the half-inhibitory concentration (IC50) in the test on MGC-803, with PC-3 and with ECa-109 cell line were 34.8 µM, 22.6 µM and 12.4 µM, respectively.

On to `c1ccc(Cn2cc(CSc3nnc(-c4ccccc4)c(-c4ccccc4)n3)nn2)cc1`, for which the IC50 was 11.3 µM in the test with MGC-803, 15.6 µM in the test on PC-3 and 11.1 µM in the test with ECa-109 cell line.

As to `O=c1cc(OCCCn2cc(CSc3nnc(-c4ccccc4)c(-c4ccccc4)n3)nn2)c2ccccc2o1`, the half-inhibitory concentration (IC50) in the test on MGC-803 is greater than 100 µM; in the test on PC-3, 57.8 µM; in the test with ECa-109 cell line, greater than 100 µM.

Molecule `O=C(/C=C/c1ccc(OCCCn2cc(CSC3=NCCS3)nn2)cc1)c1ccc(Br)cc1` registered an IC50 in the test with SK-N-SH of 8.16 µM.

Turning to `COc1ccc(Cn2cc(CSc3nnc(-c4ccccc4)c(-c4ccccc4)n3)nn2)cc1`, the values for the IC50 in the test on MGC-803, in the test on PC-3 and in the test on ECa-109 cell line were 22.7 µM, 27.5 µM and 28.4 µM, respectively.
